From PubChem
Only some compounds are listed: those with a hit (about 2.9% of all), similar ones and a draw of the others.
CAL PDZ FP-1 = human CAL PDZ-peptide interaction inhibition; inhibition, % at 20 µM; 330,000 tested, 0.02% active; Q9HD26; AID 504414; purified CAL PDZ, TMR-peptide fluorescence polarization, 1 h;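 active means highest replicate inhibition of at least 40%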;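 further: plate controls were DMSO neutral control wells for no effect and unlabeled competitor peptide control wells for full effect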
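Material: tagged CAL PDZ domain; buffer or medium: 25 mM sodium phosphate pH 7.4, 150 mM NaCl, TCEP, IgG, Thesit; compound dosing: single point, 20 µM; schedule: 1 h incubation at room temperature before polarization reading; measured by: FP readout, S and P plane fluorescence; read-out basis: percent inhibition from loss of millipolarization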
S100A4 inh HTS = S100A4-myosin IIA interaction inhibition. S100A4/TAMRA-MyoIIA peptide fluorescence polarization. 360,000 tested, 0.14% active. inhibition, % at 10.7 µM. AID 652163. P26447;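 active means mean inhibition of at least 70% across replicates, with every replicate also reaching that level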
Target sequence (P26447 whole entry, looked up): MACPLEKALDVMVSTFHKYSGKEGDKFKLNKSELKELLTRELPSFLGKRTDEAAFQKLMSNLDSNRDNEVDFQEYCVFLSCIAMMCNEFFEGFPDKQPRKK
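assay system = human S100A4 monomer with TAMRA-labelled myosin IIA peptide | also added = labelled myosin peptide probe, 5 nM | incubation = 5 min between mix addition and reading | control set = DMSO and TFP controls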
SIRT5 inh = inhibitors of human sirtuin-5 desuccinylase | Q9NXA8 | Purified SirT5, succinyl-peptide AMC, trypsin-coupled fluorescence | inhibition, % at 15 µM | 330,000 tested, 1.1% active | AID 652115; in the data active means inhibition above about 15%
Target sequence (Q9NXA8 whole entry, looked up): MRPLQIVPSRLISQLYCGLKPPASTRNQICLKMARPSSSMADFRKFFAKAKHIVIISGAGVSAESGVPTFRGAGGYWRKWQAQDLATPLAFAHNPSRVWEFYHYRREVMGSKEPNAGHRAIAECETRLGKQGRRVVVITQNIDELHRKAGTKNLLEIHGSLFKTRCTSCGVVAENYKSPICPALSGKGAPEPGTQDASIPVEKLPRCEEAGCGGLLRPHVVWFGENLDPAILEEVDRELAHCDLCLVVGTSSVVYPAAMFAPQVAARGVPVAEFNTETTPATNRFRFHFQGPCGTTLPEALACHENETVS
DENV2 CPE rescue = protects cells from dengue virus 2 cytopathic effect. CPE inhibition, % at 9.99 µM. 350,000 tested, 1.7% active. AID 651640. DENV2-infected cells, cytopathic effect rescue, plate reader; in the data active means CPE inhibition above about 20%, passing the limit was not always enough; tested in BHK-21 cells;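 further: 0% = median of neutral control wells and 100% = median of positive control wells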
ERAP1 HTS inh = ERAP1 (human) enzyme inhibition; recombinant ERAP1, Leu-AMC fluorescence, 60 min; inhibition, % at 10.7 µM; 340,000 tested, 0.15% active; AID 652197;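 active means mean replicate inhibition of at least 30%, or all replicates individually reaching that 30% level; inactive means mean below 30% and not every replicate reaching it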;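 further: 0% = neutral control wells and 100% = L-leucinethiol positive control wells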
CAL PDZ FP-2 = blocks peptide binding to the human CAL PDZ domain | purified CAL PDZ, TMR-peptide fluorescence polarization, 1 h | inhibition, % at 24.9 µM | 300,000 tested, 0.92% active | AID 602252;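 active means mean inhibition of at least 30% with at least half of replicates also reaching 30%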;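 further: 0% = DMSO neutral control and 100% = excess unlabeled competitor peptide PRC23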
Active calls of the source: *.

`CCC(=O)Nc1ccc2c(c1)OC[C@@H](C)N(C(=O)c1ccccn1)C[C@@H](C)[C@H](OC)CN(C)C2=O` gave S100A4 inh HTS -68, SIRT5 inh 1, DENV2 CPE rescue 26* and ERAP1 HTS inh 0.
`Cc1ccc(C)c(NC(=O)CSc2sc3c(O)cc(=O)[nH]c3c2C#N)c1` gave CAL PDZ FP-1 -2, S100A4 inh HTS -2, SIRT5 inh 4, DENV2 CPE rescue 1, ERAP1 HTS inh 0 and CAL PDZ FP-2 2.
For C[C@H]1CCCCO[C@H](CN(C)Cc2ccc(C(F)(F)F)cc2)[C@@H](C)CN([C@@H](C)CO)C(=O)c2cc(NS(=O)(=O)c3ccccc3)ccc2O1 the results were S100A4 inh HTS inconclusive, SIRT5 inh 20*, DENV2 CPE rescue -2 and ERAP1 HTS inh -1.
Screening COc1ccc(C(=O)NCc2nc(C)c(C)s2)cc1OC1CCN(C(C)C)CC1 returned CAL PDZ FP-1 -1, S100A4 inh HTS 3, SIRT5 inh 15*, DENV2 CPE rescue 9, ERAP1 HTS inh 0 and CAL PDZ FP-2 2.
CC1=NN(C(=O)c2cccc(Cn3nc(C)c([N+](=O)[O-])c3C)c2)C(O)(C(F)(F)F)C1 (stereo unspecified) was read as CAL PDZ FP-1 -2, S100A4 inh HTS 15, SIRT5 inh -2, DENV2 CPE rescue -4, ERAP1 HTS inh 2 and CAL PDZ FP-2 -1.
O=C(NC1CCC1)[C@@H]1[C@@H](CO)[C@@H]2Cn3c(ccc(-c4cncnc4)c3=O)[C@@H]2N1C(=O)NC1CCCC1 was read as S100A4 inh HTS -1, SIRT5 inh -25, DENV2 CPE rescue -2 and ERAP1 HTS inh 0.
`CSCC[C@H](NC(=O)[C@H](Cc1ccccc1)n1c(=O)[nH]c2ccccc2c1=O)C(=O)N1CCC[C@H]1C(=O)O` gave CAL PDZ FP-1 -3, S100A4 inh HTS -1, SIRT5 inh 1, DENV2 CPE rescue 6, ERAP1 HTS inh 1 and CAL PDZ FP-2 -3.
Screening COc1ccc(CNCc2c(O)c(Cl)cc3c(C)c(C)c(=O)oc23)c(OC)c1 returned CAL PDZ FP-1 -1, S100A4 inh HTS -5, SIRT5 inh -56, DENV2 CPE rescue -6, ERAP1 HTS inh -429 and CAL PDZ FP-2 32*.
For Cc1ccc(C(O)c2ncc(-c3ccc4ccccc4c3)[nH]2)cc1 (stereo unspecified) the results were S100A4 inh HTS -4, SIRT5 inh -3, DENV2 CPE rescue 76* and ERAP1 HTS inh -4.
For COc1ccc(S(=O)(=O)N(C)C[C@@H]2OCCCC[C@@H](C)Oc3ccc(NS(=O)(=O)c4ccc(F)cc4)cc3C(=O)N([C@@H](C)CO)C[C@@H]2C)cc1 the results were S100A4 inh HTS -2, SIRT5 inh 20* and ERAP1 HTS inh 1.
For OC[C@H]1[C@@H](c2ccc(-c3cccnc3)cc2)[C@@H]2CN(CC3CCOCC3)CCCCN12 the results were S100A4 inh HTS 0, SIRT5 inh -7, DENV2 CPE rescue -6 and ERAP1 HTS inh -1.
For Cc1noc(C)c1NC(=O)Nc1ccc2c(c1)C(=O)N([C@H](C)CO)C[C@H](C)[C@H](CN(C)S(=O)(=O)c1ccc(Cl)cc1)O2 the results were S100A4 inh HTS 3, SIRT5 inh 3, DENV2 CPE rescue 18 and ERAP1 HTS inh 2.
Screening C[C@H]1CN([C@@H](C)CO)C(=O)c2cc(NS(=O)(=O)c3ccc(Cl)cc3)ccc2O[C@H]1CN(C)C returned S100A4 inh HTS 21, SIRT5 inh 0, DENV2 CPE rescue 16 and ERAP1 HTS inh 6.
`CC(C)(CO)NC(=S)NCc1ccco1` gave CAL PDZ FP-1 -3, S100A4 inh HTS -4, SIRT5 inh 30* and DENV2 CPE rescue 8.
For NS(=O)(=O)c1ccc(F)c(C(=O)O)c1 the results were CAL PDZ FP-1 -1, S100A4 inh HTS -5, SIRT5 inh 19*, DENV2 CPE rescue -2, ERAP1 HTS inh 1 and CAL PDZ FP-2 -4.
`COc1ccc(-c2cc(-c3ccc(Cl)cc3)c(C#N)c(SCC(=O)O)n2)cc1` gave CAL PDZ FP-1 -10, S100A4 inh HTS -1, SIRT5 inh 4, DENV2 CPE rescue 61*, ERAP1 HTS inh -2 and CAL PDZ FP-2 -13.
`CCCNC(=O)C[C@H]1CC[C@@H]2[C@H](COc3ccc(NC(=O)c4cc(C)on4)cc3C(=O)N2C)O1` gave S100A4 inh HTS 3, SIRT5 inh -2, DENV2 CPE rescue inconclusive and ERAP1 HTS inh 2.
C#CCOCCOCCOCCNc1nc(N2CCN(C(=O)[C@H](CCCN=C(N)N)n3cc(C(N)[C@@H](C)CC)nn3)CC2)nc(N2CCN(C(=O)[C@H](CC(N)=O)n3cc([C@@H](N)C(C)C)nn3)CC2)n1 (stereo partly specified) was read as CAL PDZ FP-1 -1, S100A4 inh HTS 7, DENV2 CPE rescue 37*, ERAP1 HTS inh -4 and CAL PDZ FP-2 2.
`COc1cccc(C#Cc2ccc3c(c2)[C@@H]2[C@@H](CCN2S(=O)(=O)c2ccccc2)[C@@H](CO)N3)c1` gave S100A4 inh HTS 48, DENV2 CPE rescue 45* and ERAP1 HTS inh 1.
For C=CCn1nnnc1SCC(=O)Nc1cccc(C(F)(F)F)c1 the results were CAL PDZ FP-1 -1, S100A4 inh HTS 13, SIRT5 inh -11, DENV2 CPE rescue 2, ERAP1 HTS inh 103* and CAL PDZ FP-2 -7.
O=c1[nH]c(=O)n2c(c1-c1ccccc1)OC(CBr)C2 (stereo unspecified) was read as S100A4 inh HTS -35, SIRT5 inh -4, DENV2 CPE rescue 75* and ERAP1 HTS inh -9.
`CCC(=O)Nc1ccc2c(c1)C(=O)N(C)[C@@H]1CC[C@@H](CC(=O)Nc3cccc(OC)c3)O[C@H]1CO2` gave S100A4 inh HTS 1, SIRT5 inh -4, DENV2 CPE rescue -9 and ERAP1 HTS inh -1.
Screening COc1ccccc1N(C(C)=O)c1nc(C)cc(C)c1C#N returned CAL PDZ FP-1 -1 and CAL PDZ FP-2 31*.
For CCC(C)NC(=S)Nc1ccccc1 (stereo unspecified) the results were CAL PDZ FP-1 0, S100A4 inh HTS 3, SIRT5 inh 1, DENV2 CPE rescue -1, ERAP1 HTS inh 2 and CAL PDZ FP-2 75*.
`C[C@H]1CN([C@@H](C)CO)C(=O)CCCn2cc(nn2)CO[C@@H]1CN(C)Cc1cccc(C(=O)O)c1` gave S100A4 inh HTS 2, SIRT5 inh -1, DENV2 CPE rescue 24* and ERAP1 HTS inh -6.
For CNC[C@H]1OCCCC[C@@H](C)Oc2ccc(NS(=O)(=O)c3ccc(C)cc3)cc2C(=O)N([C@H](C)CO)C[C@@H]1C the results were S100A4 inh HTS -6, SIRT5 inh -1, DENV2 CPE rescue 30* and ERAP1 HTS inh 2.
`CC=Cc1ccc2n(c1=O)C[C@@H]1[C@@H](CO)[C@H](C(=O)OC)N(C(C)=O)[C@H]21` (mixture of isomers) gave S100A4 inh HTS -6, SIRT5 inh -8, DENV2 CPE rescue -1 and ERAP1 HTS inh 0.
